Measured values published in ChEMBL document CHEMBL1156450, “Naloxone acts as a potent analgesic in transgenic mouse models of sickle cell anemia” (Proc Natl Acad Sci U S A, 2007).
The source made the active and inactive calls. The calls are words filed in the database; no cut-off is given here.

Tests used:
Mus musculus [1] = assay: Antinociceptive effect in sc dosed sickle cell anemic NY1DD transgenic mouse after 60 mins by heat tail flick test; type: functional; conditions: 1 h
Summary of the method: (§1)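 Male mice aged 10–12 weeks, housed on a 12-h light/dark cycle. Radiant heat was aimed at the dorsal tail and the latency to flick was recorded. Dosing volumes were 5 μl per mouse for i.c.v. and i.t. and 10 ml/kg for s.c. At least three groups of 8–10 mice per paradigm; each mouse was used once. ED50 with 95% confidence intervals came from a parallel line assay.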

Mus musculus [2] = assay: Antinociceptive effect in intrathecally dosed C57BL/6J mouse after 10 mins by heat tail flick test; type: functional; summary of the method: as §1
Mus musculus [3] = assay: Antinociceptive effect in sc dosed C57BL/6J mouse after 60 mins by heat tail flick test; conditions: 1 h
Mus musculus [4] = assay: Antinociceptive effect in icv dosed sickle cell anemic NY1DD transgenic mouse after 10 mins by heat tail flick test; type: functional; summary of the method: as §1
Mus musculus [5] = species on record: Mus musculus; assay: Decrease in analgesic activity in CCL5 pretreated C57BL/6J mouse; type: functional, organism-based
Summary of the method: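 C57BL/6J mice were pretreated i.c.v. with murine RANTES (CCL5) at two doses 20 min before i.c.v. morphine, then tested by radiant heat tail-flick. The antagonist ED50 of RANTES was given with a 95% confidence interval. For reversal, 50 ng Met-RANTES per mouse was given 2 h before RANTES.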

Mus musculus [6] = assay: Antinociceptive effect in icv dosed C57BL/6J mouse after 10 mins by heat tail flick test; type: functional; summary of the method: as §1
Mus musculus [7] = assay: Antinociceptive effect in […] dosed sickle cell anemic NY1DD transgenic mouse after 10 mins by heat tail flick test; type: functional
Mus musculus [8] = assay: Reduction of analgesic activity in NY1DD transgenic mouse pretreated with Met-RANTES 2 hrs before drug administration; type: functional, organism-based
Summary of the method: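 NY1DD mice received Met-RANTES at 50 ng per mouse 2 h before the test drug. Analgesia was measured by radiant heat tail-flick.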

[9] = biological target: T1, C-C chemokine receptor type 5 (Mus musculus, UniProt P51682); assay: Binding affinity to CCR5 in NY1DD transgenic mouse brain membrane; type: tissue-based
Summary of the method: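 [3H]Naloxone saturation binding on pooled brains (cerebellum removed) from three mice. Tissue was homogenized in ice-cold Hepes pH 7.4, washed repeatedly with a 90-min ice step to deplete endogenous opiates, and used as a 2% suspension. Incubation was 90 min at room temperature; nonspecific binding was defined with 10 μM naloxone. Samples were filtered on PEI-soaked GF/C and counted by scintillation. Kd came from global fitting. Triplicates; 2–3 experiments, mean ± SEM.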

Mus musculus [10] = species on record: Mus musculus; assay: Down-regulation of CCR5 mRNA expression in sickle cell anemic NY1DD transgenic mouse; type: functional, organism-based
Summary of the method: (§2)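 C57BL/6J and NY1DD mice received 25 pmol per mouse of drug or 0.9% saline (5 μl). Brains were removed 10 min later, frozen in liquid N2 and used for RNA isolation and cDNA microarray hybridization (control RNA labeled with Cy3-dCTP; 42°C for 16 h).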

[11] = biological target: T1, C-C chemokine receptor type 5; assay: Binding affinity to CCR5 in C57BL/6J mouse brain membrane; type: cell membranes
Mus musculus [12] = assay: Antinociceptive effect in icv dosed sickle cell anemic hBERK1 transgenic mouse after 10 mins by heat tail flick test; type: functional; summary of the method: as §1
Mus musculus [13] = species on record: Mus musculus; assay: Down-regulation of CCR5 mRNA expression in C57BL/6J mouse; type: functional, organism-based; summary of the method: as §2
Mus musculus [14] = assay: Antinociceptive effect in NY1DD transgenic mouse assessed as partial agonist response at 8 nmol, icv by heat tail flick test; type: functional
Mus musculus [15] = species on record: Mus musculus; assay: Antinociceptive effect in NY1DD transgenic mouse assessed as partial agonist response at 2.5 nmol by heat tail flick test; type: functional
Mus musculus [16] = assay: Antinociceptive effect in intrathecally dosed NY1DD transgenic mouse after 6 hrs by heat tail flick test; type: functional; summary of the method: as §1
Mus musculus [17] = assay: Antinociceptive effect in icv dosed NY1DD transgenic mouse after 1 hr by heat tail flick test; type: functional; summary of the method: as §1

T1 sequence (P51682 whole entry): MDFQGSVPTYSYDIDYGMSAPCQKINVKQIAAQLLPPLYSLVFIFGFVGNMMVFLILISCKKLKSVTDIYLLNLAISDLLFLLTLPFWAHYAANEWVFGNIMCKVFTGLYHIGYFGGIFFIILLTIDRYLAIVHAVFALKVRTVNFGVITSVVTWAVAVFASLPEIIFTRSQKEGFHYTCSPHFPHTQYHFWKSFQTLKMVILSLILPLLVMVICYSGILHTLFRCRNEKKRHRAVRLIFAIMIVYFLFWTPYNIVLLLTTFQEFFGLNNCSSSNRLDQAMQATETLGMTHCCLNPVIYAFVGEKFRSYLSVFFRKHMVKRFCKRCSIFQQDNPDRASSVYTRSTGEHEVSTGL

`CN1CC[C@]23c4c5ccc(O)c4O[C@H]2[C@@H](O)C=C[C@H]3[C@H]1C5` [MORPHINE] gave an ED50 (Mus musculus [1]) of 2.36 µmol/kg, an ED50 (Mus musculus [2]) of 0.088 nmol and an ED50 (Mus musculus [3]) of 6.47 µmol/kg. The ED50 (Mus musculus [4]) was 3.95 nmol, the Activity (Mus musculus [5]) was “Active” and the ED50 (Mus musculus [6]) was 2.7 nmol. It also gave an ED50 (Mus musculus [7]) of 0.085 nmol.

With `C=CCN1CC[C@]23c4c5ccc(O)c4O[C@H]2C(=O)CC[C@@]3(O)[C@H]1C5` [NALOXONE] the ED50 (Mus musculus [1]) was 2.83 µmol/kg, the Activity (Mus musculus [8]) was “Active” and the Kd [9] was 10.5 nM. The ED50 (Mus musculus [4]) was 0.014 nmol, the Activity (Mus musculus [10]) was “Active” and the Kd [11] was 20.8 nM. The ED50 (Mus musculus [12]) was 0.03 nmol, the Activity (Mus musculus [13]) was “inactive” and the ED50 (Mus musculus [7]) was 0.045 nmol.

Work on `O=C1CC[C@@]2(O)[C@H]3Cc4ccc(O)c5c4[C@@]2(CCN3CC2CC2)[C@H]1O5` [NALTREXONE] yielded an Activity (Mus musculus [14]) of 33%.

Molecule `Oc1ccc2c3c1O[C@H]1c4[nH]c5ccccc5c4C[C@@]4(O)[C@@H](C2)N(CC2CC2)CC[C@]314` [NALTRINDOLE] has an Activity (Mus musculus [15]) of 10%.

`Oc1ccc2c3c1O[C@H]1c4[nH]c5c(c4C[C@@]4(O)[C@@H](C2)N(CC2CC2)CC[C@]314)C[C@@]1(O)[C@H]2Cc3ccc(O)c4c3[C@@]1(CCN2CC1CC1)[C@H]5O4` [NORBINALTORPHIMINE] gave an ED50 (Mus musculus [16]) of 0.46 nmol and an ED50 (Mus musculus [17]) of 1.55 nmol.
